Data: ChEMBL document CHEMBL1141152, “Efficient transfection of DNA by liposomes formulated with cationic gemini amphiphiles” (2005)

What was measured:
Format in all cases: functional, Rattus norvegicus
[1] = Percentage survived cells of LA7 cell line done for 6 hr with compound (21.3 uM) in trypan blue exclusion dye test
Procedure, shortened: (§1)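 LA7 rat mammary adenocarcinoma cells grown in DMEM with 10% FCS, penicillin/streptomycin, insulin and hydrocortisone (50 ng/mL each). Exposed 6 h to DMPC/cationic amphiphile liposomes (1/1; doubled amphiphile for single-headgroup surfactant), concentrations 425 μM to 8.5 μM; medium then replaced. Viability by Trypan blue exclusion 24 h later, counting unstained cells. Duplicates, at least five times; typical experiment shown.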

[2] = Percentage survived cells of LA7 cell line done for 6 hr with compound (42.5 uM) in trypan blue exclusion dye test; procedure, shortened: as §1
[3] = Percentage survived cells of LA7 cell line done for 6 hr with compound (8.5 uM) in trypan blue exclusion dye test; procedure, shortened: as §1
[4] = Percentage survived cells of LA7 cell line done for 6 hr with compound (213 uM) in trypan blue exclusion dye test; procedure, shortened: as §1
[5] = Percentage survived cells of LA7 cell line done for 6 hr with compound (85 uM) in trypan blue exclusion dye test; procedure, shortened: as §1

SMILES | Survival [1] [%] | Survival [2] [%] | Survival [3] [%] | Survival [4] [%] | Survival [5] [%]
CCCCCCCCCCCCCCCC[N+](C)(C)C[C@H](OC)[C@@H](C[N+](C)(C)CCCCCCCCCCCCCCCC)OC.[Br-].[Br-] [CATIONIC AMPHIPHILE] | 80 | 30 | 100 | – | –
CCCCCCCCCCCCCCCC[N+](C)(C)C[C@H](OC)[C@H](C[N+](C)(C)CCCCCCCCCCCCCCCC)OC.[Br-].[Br-] [CATIONIC AMPHIPHILE] | 90 | 10 | 100 | – | –
CCCCCCCCCCCCCCCC[N+](C)(C)CCCC[N+](C)(C)CCCCCCCCCCCCCCCC.[Br-].[Br-] [CATIONIC AMPHIPHILE] | 100 | 100 | 100 | 50 | 80
CCCCCCCCCCCCCCCC[N+](C)(C)C[C@@H](OC)[C@@H](C[N+](C)(C)CCCCCCCCCCCCCCCC)OC.[Br-].[Br-] [CATIONIC AMPHIPHILE] | – | – | 100 | – | –
CCCCCCCCCCCCCCCC[N+](C)(C)CCOC.[Br-] | 100 | 100 | 100 | 50 | 80
